The text below walks through data of ChEMBL document CHEMBL5143735, “Design, Synthesis, and Characterization of [18F]mG2P026 as a High-Contrast PET Imaging Ligand for Metabotropic Glutamate Receptor 2” (J Med Chem, 2022).

Data set [1] can be described thus: Unbound fraction in cynomolgus monkey plasma measured upto 140 mins by ultracentrifugation.
Data set [2] can be described thus: in vivo. Conditions: cynomolgus monkey, whole blood and plasma.
Data set [3] can be described thus: in vivo. The following applies: cynomolgus monkey, plasma.
In data set [4] the target is Metabotropic glutamate receptor 1 (Homo sapiens, UniProt Q13255). The experiment in a line: Agonist activity at mGlu1 receptor (unknown origin) expressed in human Flp-In-T-REx-293 cells by Ca2+ mobilization assay.
In data set [5] the target is Metabotropic glutamate receptor 4 (Homo sapiens, UniProt Q14833). The experiment in a line: Agonist activity at mGlu4 receptor (unknown origin) expressed in human Flp-In-T-REx-293 cells by luciferase based GloSensor cAMP Assay. The format is functional, cell-based, HEK293. An outline of the steps:
(§1)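 Tetracycline-inducible Flp-In T-REx-293 cells stably carrying mGluR4, mGluR6 or mGluR8, grown in DMEM with 10% FBS, hygromycin B and blasticidin at 37 °C, 5% CO2. Gi/o-coupled receptor activation read as intracellular cAMP change by split-luciferase GloSensor biosensor. EC50 from four-parameter logistic fit of concentration–response curves; each assay run at least three times.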

In data set [6] the target is Metabotropic glutamate receptor 8 (Homo sapiens, UniProt O00222). The experiment in a line: Agonist activity at mGlu8 receptor (unknown origin) expressed in human Flp-In-T-REx-293 cells by luciferase based GloSensor cAMP Assay. Type of data set: functional, cell-based, HEK293. In a few lines:
as §1

Data set [7] deals with Metabotropic glutamate receptor 6 (Homo sapiens, UniProt O15303). Description: Agonist activity at mGlu6 receptor (unknown origin) expressed in human Flp-In-T-REx-293 cells by luciferase based GloSensor cAMP Assay. The format is functional, cell-based, HEK293. In a few lines: as §1
Data set [8] has as its target Metabotropic glutamate receptor 5 (Homo sapiens, UniProt P41594). Description: Agonist activity at mGlu5 receptor (unknown origin) expressed in human Flp-In-T-REx-293 cells by Ca2+ mobilization assay. (In general: A change in cytosolic calcium serves as a functional read-out for many receptors and channels.)

A word on the fraction unbound: it is free concentration divided by total concentration. A word on the fraction remaining: it is what is left of the initial amount, in per cent. The EC50 is the concentration giving half of the maximal effect.

Chain of Metabotropic glutamate receptor 4 (Q14833 whole entry): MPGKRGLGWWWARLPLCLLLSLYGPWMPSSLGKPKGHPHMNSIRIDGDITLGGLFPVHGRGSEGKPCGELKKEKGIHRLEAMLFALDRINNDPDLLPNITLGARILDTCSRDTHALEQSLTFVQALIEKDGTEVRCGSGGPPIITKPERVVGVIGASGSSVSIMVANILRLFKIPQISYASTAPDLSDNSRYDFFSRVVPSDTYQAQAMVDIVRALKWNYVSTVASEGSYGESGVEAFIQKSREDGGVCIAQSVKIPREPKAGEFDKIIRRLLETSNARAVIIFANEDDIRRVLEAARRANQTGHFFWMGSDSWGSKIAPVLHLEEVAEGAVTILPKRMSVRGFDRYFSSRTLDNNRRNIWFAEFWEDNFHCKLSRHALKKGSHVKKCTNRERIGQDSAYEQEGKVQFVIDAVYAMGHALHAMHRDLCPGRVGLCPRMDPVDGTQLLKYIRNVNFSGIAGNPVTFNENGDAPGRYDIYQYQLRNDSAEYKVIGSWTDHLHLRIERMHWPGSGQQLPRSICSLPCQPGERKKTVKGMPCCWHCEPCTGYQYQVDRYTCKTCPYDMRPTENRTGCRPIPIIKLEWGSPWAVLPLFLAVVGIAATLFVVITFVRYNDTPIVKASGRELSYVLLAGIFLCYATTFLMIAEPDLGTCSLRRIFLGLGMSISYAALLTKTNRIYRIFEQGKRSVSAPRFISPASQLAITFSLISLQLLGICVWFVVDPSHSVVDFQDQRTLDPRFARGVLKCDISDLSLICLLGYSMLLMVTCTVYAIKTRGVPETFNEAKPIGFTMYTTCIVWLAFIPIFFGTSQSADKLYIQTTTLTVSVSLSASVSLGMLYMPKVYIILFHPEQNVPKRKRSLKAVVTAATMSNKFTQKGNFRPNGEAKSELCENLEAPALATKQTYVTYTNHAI
Chain of Metabotropic glutamate receptor 6 (O15303 whole entry): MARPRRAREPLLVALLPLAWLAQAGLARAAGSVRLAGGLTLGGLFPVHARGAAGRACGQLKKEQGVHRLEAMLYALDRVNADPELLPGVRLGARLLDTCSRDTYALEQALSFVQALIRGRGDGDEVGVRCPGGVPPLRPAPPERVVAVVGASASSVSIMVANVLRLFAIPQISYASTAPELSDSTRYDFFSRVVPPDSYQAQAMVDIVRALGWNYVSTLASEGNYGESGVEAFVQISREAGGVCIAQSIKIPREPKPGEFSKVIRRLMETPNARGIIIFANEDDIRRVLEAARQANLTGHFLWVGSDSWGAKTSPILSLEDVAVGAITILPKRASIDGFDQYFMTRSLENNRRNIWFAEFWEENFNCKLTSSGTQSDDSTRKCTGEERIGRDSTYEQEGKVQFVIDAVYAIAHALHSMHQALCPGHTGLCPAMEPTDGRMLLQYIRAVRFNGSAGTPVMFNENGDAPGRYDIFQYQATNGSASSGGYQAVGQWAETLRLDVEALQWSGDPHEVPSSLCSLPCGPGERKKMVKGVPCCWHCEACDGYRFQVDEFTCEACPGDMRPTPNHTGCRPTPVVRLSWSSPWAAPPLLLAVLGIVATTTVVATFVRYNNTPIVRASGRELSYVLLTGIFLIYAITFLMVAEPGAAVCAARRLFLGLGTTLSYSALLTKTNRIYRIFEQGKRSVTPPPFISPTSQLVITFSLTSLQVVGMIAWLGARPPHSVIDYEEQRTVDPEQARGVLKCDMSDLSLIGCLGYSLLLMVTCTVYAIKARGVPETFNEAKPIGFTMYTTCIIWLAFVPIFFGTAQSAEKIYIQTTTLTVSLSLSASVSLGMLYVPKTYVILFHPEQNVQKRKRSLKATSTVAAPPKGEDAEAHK
Chain of Metabotropic glutamate receptor 1 (Q13255 whole entry): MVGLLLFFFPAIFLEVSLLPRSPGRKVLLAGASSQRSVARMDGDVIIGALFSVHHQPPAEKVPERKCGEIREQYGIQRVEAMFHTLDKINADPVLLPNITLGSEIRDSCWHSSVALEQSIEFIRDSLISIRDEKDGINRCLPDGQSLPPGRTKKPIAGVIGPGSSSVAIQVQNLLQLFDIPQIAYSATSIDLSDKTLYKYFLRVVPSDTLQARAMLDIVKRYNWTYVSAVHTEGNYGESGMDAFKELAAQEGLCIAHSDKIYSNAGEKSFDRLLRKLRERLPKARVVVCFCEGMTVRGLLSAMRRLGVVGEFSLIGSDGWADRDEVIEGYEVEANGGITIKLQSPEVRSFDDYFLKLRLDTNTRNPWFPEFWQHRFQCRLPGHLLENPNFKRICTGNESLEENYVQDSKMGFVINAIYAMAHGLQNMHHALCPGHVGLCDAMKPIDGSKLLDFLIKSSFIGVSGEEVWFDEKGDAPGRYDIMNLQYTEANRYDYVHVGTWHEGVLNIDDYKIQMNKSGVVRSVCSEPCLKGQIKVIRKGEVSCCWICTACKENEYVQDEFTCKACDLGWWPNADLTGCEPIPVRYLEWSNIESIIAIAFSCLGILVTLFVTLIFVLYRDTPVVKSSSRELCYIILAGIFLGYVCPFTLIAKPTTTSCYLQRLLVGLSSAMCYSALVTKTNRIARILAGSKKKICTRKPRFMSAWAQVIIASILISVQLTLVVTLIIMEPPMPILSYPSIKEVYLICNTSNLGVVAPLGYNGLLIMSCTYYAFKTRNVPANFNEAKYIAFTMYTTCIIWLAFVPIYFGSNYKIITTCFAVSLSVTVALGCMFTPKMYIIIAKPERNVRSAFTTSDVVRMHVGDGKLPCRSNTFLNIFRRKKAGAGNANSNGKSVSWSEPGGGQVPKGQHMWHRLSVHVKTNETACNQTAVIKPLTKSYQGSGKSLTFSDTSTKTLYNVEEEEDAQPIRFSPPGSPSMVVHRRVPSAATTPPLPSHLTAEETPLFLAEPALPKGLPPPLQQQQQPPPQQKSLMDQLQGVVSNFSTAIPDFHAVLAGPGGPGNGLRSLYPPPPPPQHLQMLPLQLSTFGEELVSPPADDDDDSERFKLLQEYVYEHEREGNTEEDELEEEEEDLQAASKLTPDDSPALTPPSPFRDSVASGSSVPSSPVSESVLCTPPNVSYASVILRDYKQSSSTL
Chain of Metabotropic glutamate receptor 8 (O00222 whole entry): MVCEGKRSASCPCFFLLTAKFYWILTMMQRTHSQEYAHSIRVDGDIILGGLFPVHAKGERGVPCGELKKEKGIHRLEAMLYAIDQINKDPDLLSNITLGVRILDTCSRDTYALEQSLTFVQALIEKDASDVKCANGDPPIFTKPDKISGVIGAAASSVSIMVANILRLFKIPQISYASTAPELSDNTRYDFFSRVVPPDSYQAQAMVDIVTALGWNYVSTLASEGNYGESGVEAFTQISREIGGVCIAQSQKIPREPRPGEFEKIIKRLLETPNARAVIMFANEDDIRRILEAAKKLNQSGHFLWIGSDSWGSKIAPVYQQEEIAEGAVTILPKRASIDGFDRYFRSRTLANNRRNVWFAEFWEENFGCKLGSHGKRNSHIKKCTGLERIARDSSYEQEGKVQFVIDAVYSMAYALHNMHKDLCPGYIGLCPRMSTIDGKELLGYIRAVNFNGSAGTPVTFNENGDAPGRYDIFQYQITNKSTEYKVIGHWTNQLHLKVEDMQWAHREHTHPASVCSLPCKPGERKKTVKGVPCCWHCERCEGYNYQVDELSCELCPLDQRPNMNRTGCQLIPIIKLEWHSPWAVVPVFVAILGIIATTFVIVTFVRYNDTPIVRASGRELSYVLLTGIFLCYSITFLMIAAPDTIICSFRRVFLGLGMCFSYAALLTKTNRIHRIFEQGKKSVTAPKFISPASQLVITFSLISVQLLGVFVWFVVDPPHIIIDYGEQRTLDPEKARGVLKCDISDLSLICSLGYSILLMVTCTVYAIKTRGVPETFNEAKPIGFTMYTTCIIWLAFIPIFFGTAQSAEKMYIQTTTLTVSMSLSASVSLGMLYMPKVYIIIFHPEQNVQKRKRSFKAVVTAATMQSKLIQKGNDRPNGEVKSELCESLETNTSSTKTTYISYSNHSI
Chain of Metabotropic glutamate receptor 5 (P41594 whole entry): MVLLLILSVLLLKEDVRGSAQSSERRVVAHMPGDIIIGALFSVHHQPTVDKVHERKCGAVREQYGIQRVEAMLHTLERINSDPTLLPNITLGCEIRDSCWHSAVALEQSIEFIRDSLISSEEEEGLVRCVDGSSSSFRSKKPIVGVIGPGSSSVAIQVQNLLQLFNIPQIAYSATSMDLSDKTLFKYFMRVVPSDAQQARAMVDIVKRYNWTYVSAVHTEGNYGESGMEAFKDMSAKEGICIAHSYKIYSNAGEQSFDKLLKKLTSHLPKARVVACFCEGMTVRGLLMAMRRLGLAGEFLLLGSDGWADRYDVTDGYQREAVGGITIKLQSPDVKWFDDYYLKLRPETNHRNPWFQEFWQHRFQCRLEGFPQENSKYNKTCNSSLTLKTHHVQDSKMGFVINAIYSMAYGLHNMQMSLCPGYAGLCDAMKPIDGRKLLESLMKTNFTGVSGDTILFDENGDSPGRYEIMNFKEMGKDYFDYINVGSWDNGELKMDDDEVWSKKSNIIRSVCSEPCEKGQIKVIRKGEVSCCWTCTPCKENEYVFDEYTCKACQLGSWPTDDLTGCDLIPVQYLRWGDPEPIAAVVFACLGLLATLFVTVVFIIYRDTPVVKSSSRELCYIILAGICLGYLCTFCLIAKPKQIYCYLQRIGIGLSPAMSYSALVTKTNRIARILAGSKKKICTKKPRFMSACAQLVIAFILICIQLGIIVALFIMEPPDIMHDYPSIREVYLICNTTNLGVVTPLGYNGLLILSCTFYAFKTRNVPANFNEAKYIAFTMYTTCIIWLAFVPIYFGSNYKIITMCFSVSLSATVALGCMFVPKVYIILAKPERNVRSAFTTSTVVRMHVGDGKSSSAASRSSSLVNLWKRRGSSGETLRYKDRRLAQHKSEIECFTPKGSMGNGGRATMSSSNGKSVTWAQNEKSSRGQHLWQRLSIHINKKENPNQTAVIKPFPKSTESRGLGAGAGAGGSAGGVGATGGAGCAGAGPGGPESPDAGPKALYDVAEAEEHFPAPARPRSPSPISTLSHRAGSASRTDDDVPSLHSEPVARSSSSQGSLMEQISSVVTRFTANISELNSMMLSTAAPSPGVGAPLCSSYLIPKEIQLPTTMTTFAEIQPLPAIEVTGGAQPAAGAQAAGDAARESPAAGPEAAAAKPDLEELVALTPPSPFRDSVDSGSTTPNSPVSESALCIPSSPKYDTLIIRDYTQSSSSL

On to `FC(F)(F)c1c(CN2CCC(c3ccc([18F])cc3Cl)CC2)ccn2c(CC3CC3)nnc12`, for which, in data set [1], the unbound share (fraction unbound) at 2.333 h stood at 0.12. Moreover, in “in vivo [2]”, the blood plasma ratio at 11 min stood at 1.12. Besides, the share remaining at 1.5 h in the data set “in vivo [3]” is 49.3%.

In the case of `Fc1cc(Cl)ccc1N1CCN(Cc2ccn3c(CC4CC4)nnc3c2C(F)(F)F)CC1`, the EC50 in data set [4], in data set [5], in data set [6], in data set [7] and in data set [8] was above 10 µM in each case.

In the case of `O=C(c1cnc2c(cnn2CC2CC2)c1C(F)(F)F)N1CCN(c2ccc(F)cc2F)CC1`, the EC50 in data set [4], in data set [5], in data set [6], in data set [7] and in data set [8] was above 1 µM each time.

On to `Fc1ccc(N2CCN(Cc3cc(C(F)(F)F)cn4c(CC5CC5)nnc34)CC2)c(F)c1`, for which the EC50 in data set [4], in data set [5], in data set [6], in data set [7] and in data set [8] was above 10 µM each time.

`Fc1ccc(N2CCN(Cc3ccn4c(CC5CC5)nnc4c3C(F)(F)F)CC2)c(Cl)c1`: the EC50 in data set [4], in data set [5], in data set [6], in data set [7] and in data set [8] was above 10 µM throughout.

Turning to `Fc1ccccc1N1CCN(Cc2ccn3c(CC4CC4)nnc3c2C(F)(F)F)CC1`, the EC50 in data set [4], in data set [5], in data set [6], in data set [7] and in data set [8] was above 10 µM in each case.
